RAM network inh – inhibitors of the yeast RAM network, primary screen, dse1pr::URA3 reporter, 5-FOA selection. S. cerevisiae dse1pr::URA3 reporter, 5-FOA growth OD615, 2 d; analog-sensitive cbk1-as2 kinase mutant strain. inhibition, % at 50 µM. AID 868, 2007. hit rate 1.8% among 190,000;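 active means inhibition above a set limit, 3 SD over mean compound inhibition, cut at about 8.4% in these data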;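 further: 0% = DMSO-only wells with no growth and 100% = 10 µM 1-NA-PP1 full growth; inhibition rescues growth on 5-FOA so higher OD means more RAM inhibition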
Insulin prom up – insulin promoter activators in MIN6 cells, imaging, high-content screening, mouse beta cells; MIN6 insulin promoter-GFP reporter; stronger effect = higher value; z-score at 5 µM; hit rate 0.3% among 190,000;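 active means z-score above 3 at 5 µM with at least 500 cells counted in the well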
Yeast growth inh – growth inhibitors of yeast BB579 in restrictive medium, primary screen, yeast lifespan-shortening project, S. cerevisiae; hit rate 0.51% among 140,000; inhibition, % at 10 µM; OD615, 48 h;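 active means inhibition above a set limit, 3 SD over the mean compound inhibition, cut at about 44% in these data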
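System: DeaD yeast strain BB579; buffer or medium: CSMM-D dextrose restrictive medium; technique: OD at 615 nm; schedule: 4 h cell preincubation, 48 h compound exposure, 30 °C humidified; doses: single 10 µM dose; controls: amphotericin B 10 µg/mL, positive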
Yeast lifespan up – compounds extending yeast replicative lifespan, primary screen, S. cerevisiae, OD615. S. cerevisiae growth with nicotinamide; deaD strain in restrictive glucose medium. inhibition of the nicotinamide effect, % at 10 µM. hit rate 0.68% among 130,000. AID 775, 2007;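 active means inhibition above a set limit, placed 3 SD over the median of all compounds, cut at about 26% in these data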;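 further: 0% = nicotinamide-treated wells and 100% = cells grown without nicotinamide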
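Measured by: optical density (absorbance) at 615 nm; System: modified budding yeast, DeaD strain; Medium: restrictive CSMM-D dextrose medium; Timing: 4 h preincubation then 48 h treatment at 30 °C.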
Insulin prom inh – inhibitors of insulin promoter-driven GFP, primary screen, imaging, TRM-6 cells, eGFP reporter, cell count | hit rate 0.9% among 130,000 | AID 1273, 2008 | inhibition, % at 2 µM | reporter expression induced with tamoxifen;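 active means inhibition above the mean plus 3 SD, with well images judged a real hit on visual review, cut at about 60% in these data, passing the limit was not always enough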
* hit, by the source's call; ? = inconclusive; . = no result shown. A selection: hits, their analogues and other compounds. The true share with any hit is near 3%.

SMILES | RAM network inh | Insulin prom up | Yeast growth inh | Yeast lifespan up | Insulin prom inh
CC(=O)N(C(C)=O)c1ncnc2c1c(-c1ccc(Cl)cc1)nn2C(C)(C)C | 3.7 | -0.36 | . | . | .
Nc1c2c(nc3ccc(Br)cc13)N(Cc1ccccc1)CC2 | 1.1 | . | -8.0 | 15.6 | 69.2*
COc1cc(-c2nnc(COc3ccc4cc(Br)ccc4c3)o2)cc(OC)c1OC | 3.0 | 0.13 | -58.0 | -6.0 | -3.1
COc1cccc(-c2nc(C(N)=O)c3[nH]c(=O)n(-c4cccc(Cl)c4)c3n2)c1OC | 11.1* | 1.04 | -32.6 | -0.8 | 42.9
COc1ccccc1CNC(=O)c1ccc(-c2ccccc2C(F)(F)F)o1 | 7.6 | -0.38 | -34.5 | -5.1 | -25.0
Oc1cccc2ccc(Nc3ccccn3)nc12 | 1.1 | -5.7 | 96.7* | -20.0 | .
CCCN(CCC)CCNS(=O)(=O)c1ccc2c(c1)CCN2C(=O)C1CCC1 | 2.1 | -0.22 | -68.6 | -3.4 | -9.6
COc1cc(/C=N/n2c(SC)nnc(C(C)(C)C)c2=O)ccc1O | 2.2 | 0.94 | -10.6 | -13.1 | 76.9*
O=C(Nc1ccncc1)c1ccccc1-c1ccccc1 | 2.2 | 0.45 | . | . | .
O=C(COC(=O)c1cccc(S(=O)(=O)N2CCc3ccccc32)c1)Nc1ncc(Cl)cc1Cl | 3.0 | 0.13 | -47.9 | -0.4 | 7.1
CN(C)/C=C(/C(=O)c1ccc(Cl)cc1Cl)S(=O)(=O)c1ccc(Cl)cc1 | 1.0 | . | -48.9 | 69.1* | 16.1
Cc1ccccc1N=Nc1c(C)[nH]n(-c2ccccc2)c1=O | 5.5 | 0.18 | . | . | .
CC1=NNC(=O)C1CCC(=O)N/N=C/c1ccc(C)cc1 (stereo not given) | . | 3.3* | . | . | .
COc1ccc(CCN2C(=O)c3[nH]nc(-c4ccccc4O)c3C2c2ccccc2)cc1OC (stereo not given) | 11.1* | 0.09 | -30.3 | -0.5 | 3.2
COC(=O)c1ccccc1NC(=O)COC(=O)CSc1nnc(N)s1 | -0.1 | 0.21 | . | . | -14.3
COc1ccc(/C=C2/N=C(SCC(=O)Nc3cc(C)on3)N(c3ccccc3)C2=O)cc1 | 5.4 | -0.21 | -43.0 | 2.1 | -7.1
CCOc1cc(C)c(S(=O)(=O)Nc2ccc(F)cc2)cc1C | 13.4* | . | -20.3 | -17.7 | -38.5
Cc1ccc(-n2c(O)c(/C=N/n3cnnc3)c3ccccc3c2=O)cc1 | -0.7 | 1.09 | -32.4 | -20.6 | 14.7
COc1ccc(OC)c(/C=N/N(C)c2ccccc2)c1 | 0.3 | 0.54 | -77.1 | -17.5 | -132.1
Nc1ccc2nc(SCC(=O)N3CCOCC3)sc2c1 | 1.0 | 1.16 | . | . | 80.0*
CC(NC(=O)c1cc(S(=O)(=O)N(C)C)ccc1N1CCCC1)C1CC2CCC1C2 (stereo not given) | 1.8 | -0.7 | . | . | -44.4
COc1ccc(C(=O)NC(=S)N2CCN(C)CC2)cc1Br | -0.6 | -0.05 | . | . | 0.0
Cc1cc(C)n(Cc2ccc(Cl)cc2Cl)c(=O)c1S(=O)(=O)c1ccccc1 | 8.9* | 0.59 | -90.2 | -5.2 | 0.0
CCOC(=O)c1sc(/N=C/c2c(O)ccc3ccccc23)cc1C | 9.0* | 0.11 | -29.9 | 12.2 | -23.5
CC(C)c1cc(C(=O)Nc2ccc3c(c2)OCO3)no1 | -1.2 | 0.31 | -39.8 | -14.1 | 80.0*
SMILES | RAM network inh | Insulin prom up | Yeast growth inh | Yeast lifespan up | Insulin prom inh
O=C(NN=C1C2CC3CC(C2)CC1C3)c1ccccc1O | . | -1.36 | . | . | .
CCCCCc1nnc(NC(=O)C(=O)OCC)s1 | -0.3 | -0.32 | -47.4 | 39.0* | 13.2
Cc1cc(NCc2ccccn2)n2c(nc3ccccc32)c1C#N | 0.4 | -0.17 | . | . | -33.3
O=S(=O)(Nc1ccc(Cl)cc1)c1ccc(N2CCOCC2)c(NC(=S)NCCN2CCOCC2)c1 | 1.2 | 0.02 | . | . | -64.3
Cc1ccc(CNc2ccc(N3C(=O)CCCC3=O)cc2[N+](=O)[O-])cc1 | 2.9 | 0.55 | -20.6 | -0.7 | -25.0
COc1cc(NS(=O)(=O)c2ccc(NC(C)=O)cc2)nc(OC)n1 | 1.7 | 0.25 | -37.2 | -3.9 | -25.0
Cc1cc(C)n(CC(=O)N2c3ccccc3Sc3ccc(C(F)(F)F)cc32)n1 | -1.5 | 0.11 | -10.9 | 5.4 | ?
O=C(COC(=O)/C=C/c1ccc(Cl)cc1)Nc1ccccc1-c1ccccc1 | 8.7* | 0.25 | -44.1 | 9.3 | .
CCN(CC)CCn1c(=S)[nH]c2ccc(Cl)cc2c1=O | 0.5 | 3.97* | -15.9 | 2.6 | .
